Most compounds without a hit are left out; they make up all but 7.2% or so of the library.
M1 agonist = M1 muscarinic receptor agonists, primary screen, CHO-M1 cells, Fluo-4 calcium, agonist mode; Muscarinic acetylcholine receptor M1; Fluo-4 calcium fluorescence; active compounds read high; B-score at 10 µM; 3% of 64,000 active;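 active = fluorescence rise, raw or as B-score row- and column-corrected plate score, outside the 99.7% band of its plate's samples, either direction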
HEK293 NFkB inh = inhibitors of PMA/ionomycin-induced NF-kB reporter, primary screen, antigen receptor NF-kB inhibitor project, cell-based, HEK-293 luciferase reporter, luminescence; HEK-293 NF-kB luciferase reporter; inhibition, % at 3 µM; 0.21% of 62,000 active; AID 465, 2006;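 active = inhibition above the mean of all tested compounds plus 3 SD, cut at about 40% in these data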;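 also: 0% = stimulated DMSO wells and 100% = 10 µM reference inhibitor 5653914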
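Timing: 1 h pretreatment, 16 h stimulation, 37 °C; system: HEK-293 cells with stable firefly luciferase reporter driven by four HIV NF-kB elements; doses: 3 µM once, 0.30% DMSO; measured by: luciferase luminescence; control set: DMSO and 10 µM reference inhibitor; repeats: single test; reagent: PMA plus ionomycin mix as NF-kB-activating stimulus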
DAT uptake mod = changed hDAT dopamine uptake under cocaine IC80, either direction, primary screen, cocaine antagonist project, cell-based, LLC-PK1 hDAT, [14C]-dopamine uptake, MLSMR | B-score at 10 µM | Sodium-dependent dopamine transporter (Homo sapiens), Q01959 | 1.3% of 110,000 active | LLC-PK1 hDAT cells, [14C]-dopamine uptake with cocaine IC80; actives deviate in either direction;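 active = Z score or B-score, a plate-position-corrected score, falls beyond the plate's 99.7% confidence bounds, in either direction; inactive = both scores lie inside the 99.7% bounds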;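 also: scored against the spread of the other compound wells on the same plate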
Target sequence (Q01959 whole entry, looked up): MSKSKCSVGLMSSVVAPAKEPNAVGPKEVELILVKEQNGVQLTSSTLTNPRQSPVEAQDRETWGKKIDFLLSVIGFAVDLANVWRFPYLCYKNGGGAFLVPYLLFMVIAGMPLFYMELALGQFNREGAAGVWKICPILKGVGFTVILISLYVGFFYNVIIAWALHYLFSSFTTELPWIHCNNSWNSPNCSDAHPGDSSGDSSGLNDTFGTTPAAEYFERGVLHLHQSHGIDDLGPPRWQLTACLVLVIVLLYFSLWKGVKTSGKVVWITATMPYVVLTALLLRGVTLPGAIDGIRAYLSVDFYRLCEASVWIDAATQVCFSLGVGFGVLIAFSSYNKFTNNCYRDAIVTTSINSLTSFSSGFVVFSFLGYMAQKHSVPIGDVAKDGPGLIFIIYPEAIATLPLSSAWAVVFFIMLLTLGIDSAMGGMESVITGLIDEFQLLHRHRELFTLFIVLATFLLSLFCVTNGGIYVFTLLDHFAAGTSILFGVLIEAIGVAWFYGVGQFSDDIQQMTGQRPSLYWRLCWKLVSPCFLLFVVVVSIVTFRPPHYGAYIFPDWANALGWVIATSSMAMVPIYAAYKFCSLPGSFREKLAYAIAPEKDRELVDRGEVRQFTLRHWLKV
D1 mod = D1 CRE-luciferase signal change, two-sided – cell-based, HEK293 D1, dopamine EC30, D1 allosteric modulator project, primary screen. dopamine EC30 potentiation; actives deviate in either direction. B-score at 10 µM. 5.9% of 58,000 active. AID 641, 2007;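 active = luminescence count or its row- and column-corrected plate score outside the 99.7% band of the plate's sample wells, on either side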
BAP1 inh = inhibitors of BAP1 deubiquitinase, primary screen, biochemical, Ub-AMC fluorescence, kinetic; Ubiquitin carboxyl-terminal hydrolase BAP1 (Homo sapiens), Q92560; calls only at 20 µM; 0.48% of 72,000 active; recombinant BAP1, Ub-AMC hydrolysis fluorescence kinetic; active compounds read low;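 active = activity remaining at or below 50% of control, provided the compound also passes the data quality filters; inactive = the rest, including low values that fail the filters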;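 also: 100% = DMSO wells rate and 0% = substrate alone blank rate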
M1 antag = antagonists of rat M1 muscarinic receptor; CHO-M1 cells, Fluo-4 calcium, ACh EC80 antagonist mode; active compounds read low; B-score at 10 µM; 3.4% of 64,000 active; AID 628, 2007;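 active = calcium fluorescence response, raw or row-and-column corrected B-score, differing from the plate sample mean either way at a set confidence level, mostly lower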
M1 antag conf = rat M1 muscarinic receptor antagonists, confirmation, CHO cells, Fluo-4 calcium, duplicate. ACh EC80 antagonism; active compounds read low. shares compounds with M1 antag. 43% of 1,700 active. calcium response (max-min fluorescence) at 10 µM;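 active = calcium response below the same-plate mean of wells given acetylcholine alone at its 80%-effect dose, minus 3 SD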;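 also: raw fluorescence intensity difference in arbitrary instrument units and not normalized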
mGluR4 antag = human mGluR4 response to M1 antagonist hits, M1 allosteric modulator project, cell-based, antagonist mode, secondary assay 1; shares compounds with M1 antag; AID 678, 2007; 0.9% of 1,700 active; fluorescence response (max-min) at 10 µM; CHO-mGluR4 calcium flux, Fluo-4 fluorescence, glutamate EC80; active compounds read low;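 active = fluorescence response below the plate's average for near-maximal glutamate wells, less 3 SD of those wells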;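 also: raw unnormalized fluorescence span taken in the window right after glutamate addition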
An asterisk follows results filed as active; i = inactive; nt = not tested or not shown.

SMILES	M1 agonist	HEK293 NFkB inh	DAT uptake mod	D1 mod	BAP1 inh	M1 antag	M1 antag conf	mGluR4 antag
CCOc1ccc2oc(=O)cc(C)c2c1	nt	nt	-0.063	nt	nt	nt	nt	nt
CC(C)(C)C(=O)OCC1OC(n2cnc(C(N)=O)n2)C(O)C1O (centres undefined)	-0.64	-2	0.76	nt	i	-11*	578	202
Cc1c(NC(=O)c2ccc(OCc3ccccc3)cc2)cccc1-c1nc2ncccc2o1	nt	nt	nt	nt	i	nt	nt	nt
Cc1ccc(NC(=O)CN(C)S(=O)(=O)c2cccc3nsnc23)cc1C	-0.29	10	0.32	-0.78	i	-3.1*	652	240
CCN(CC)CCOC(=O)c1c(C)oc2ccc(OC)cc12	-0.37	26	0.05	nt	i	-14*	98*	246
Cc1c(C(=O)N(C)Cc2ccccc2)oc2ccc(S(=O)(=O)N3CCCC3)cc12	2.5	28	1.6	nt	nt	-2.3*	590	249
COC(=O)Cn1cc(C(=O)C2CC2)c2ccccc21	0.12	16	-0.023	-0.64	i	-1.6*	540	196
CSc1ncccc1C(=O)OCC(=O)N(C)C1CCS(=O)(=O)C1 (centres undefined)	nt	nt	-0.56	nt	nt	nt	nt	nt
O=C(Nc1ccc(Br)cc1)c1ccc2c(c1)C(=O)N(c1ccc([N+](=O)[O-])cc1)C2=O	nt	nt	nt	nt	i	nt	nt	nt
C=CCn1c(COc2ccc(Cl)cc2)nnc1SCC(=O)N1CC(=O)Nc2ccccc21	0.2	9	2.3	-0.9	i	-0.93*	537	237
O=S(=O)(Nc1nc2ccccc2[nH]1)c1ccc(Cl)cc1	0.16	16	-0.44	-0.078	i	-16*	70*	246
O=C(Nc1nc(-c2ccc3ccccc3c2)cs1)c1cc([N+](=O)[O-])ccc1Cl	nt	nt	nt	nt	i	nt	nt	nt
Cc1nc2c(C(=O)N3CCN(c4ccccn4)CC3)cnn2c(C)c1Cc1cccc(Cl)c1	2.2	6	0.13	-0.13	i	-2.3*	606	249
N#CC1=C(N)SC(N)=C(C#N)C1CCc1ccccc1	1.2	0	-1.1	-2.5	i	-4.6*	683	260
Cc1cc(=O)n2nc(N3CCCC(C(=O)N4CCc5ccccc54)C3)sc2n1 (centres undefined)	1.2	7	-0.027	0.43	i	-12*	33*	224
Cc1cc(=O)oc2cc(OCc3ccccc3F)c(Cl)cc12	nt	nt	nt	nt	i	nt	nt	nt
CC(OCC(O)CN(C)CCOc1ccccc1)c1ccc(Cl)cc1 (centres undefined)	0.21	17	0.17	-0.87	i	-2*	511*	203
O=C(CSc1n[nH]c(-c2cccs2)n1)N1CCN(S(=O)(=O)c2ccccc2)CC1	0.14	12	-0.18	0.21	i	-0.072	nt	nt
Cc1nc(=O)c(-c2ccccc2)c(C)n1-c1ccc(O)cc1	nt	nt	0.61	nt	nt	nt	nt	nt
Cc1ccc2cc3c(nc2c1)N(Cc1ccco1)CC3	-0.67	10	-0.18	0.4	i	-1.3*	319*	194
CCOC(=O)Cn1c(=N)n(CCOc2cccc(C)c2)c2ccccc21	-1.5	6	0.99	-0.93	i	-0.8*	603	229
O=C(NCCCn1ccnc1)c1cccc([N+](=O)[O-])c1	nt	nt	nt	nt	i	nt	nt	nt
CC(=O)c1ccc(OCC(O)CN2C(C)(C)CC(O)CC2(C)C)cc1 (centres undefined)	0.087	11	1.1	0.5	i	-3.1*	622	243
C=CCn1c(SCc2nc3ccccc3[nH]2)nnc1-c1ccncc1	-0.45	8	-0.18	0.74	i	-16*	643	243
O=C1CC(c2ccco2)Cc2nc(N3CCN(Cc4ccc5c(c4)OCO5)CC3)ncc21 (centres undefined)	0.0094	1	-0.44	-1	i	-1.9*	509*	267
SMILES	M1 agonist	HEK293 NFkB inh	DAT uptake mod	D1 mod	BAP1 inh	M1 antag	M1 antag conf	mGluR4 antag
CSCCOC(=O)C1=C(C)NC(=O)NC1c1cccc([N+](=O)[O-])c1 (centres undefined)	nt	nt	nt	nt	i	nt	nt	nt
COc1ccccc1NC(=O)CSc1nnc(CNC(=O)COc2ccc(Cl)cc2)o1	-0.027	13	-0.71	0.35	i	-2.8*	685	245
COc1ccc(C2NC(=O)NC(C)=C2C(=O)OCCOc2ccccc2)c(OC)c1 (centres undefined)	nt	nt	nt	nt	i	nt	nt	nt
COc1ccc(NC(=O)c2ccc(Cl)c(S(=O)(=O)N3CCc4ccccc4C3)c2)cn1	0.24	30	-0.8	nt	i	-1.5*	681	210
O=C(Nc1ccc(NC(=O)C23CC4CC(CC(C4)C2)C3)cn1)c1ccco1	0.28	-59	-0.57	-2	i	-1.7	nt	nt
CC(Cc1cccs1)NC(=O)Nc1ccccc1 (centres undefined)	0.13	-6	-1.1	-0.034	i	-3.2*	588	188
c1ccc(-c2cc3c(N4CCOCC4)ncnc3s2)cc1	-0.37	11	0.66	14*	i	-2.6*	497	214
COc1ccc(NC(=O)c2cccnc2Cl)c(OC)c1	nt	nt	nt	nt	i	nt	nt	nt
Nc1nc(N2CCCCC2)nc2ccccc12	-0.069	-6	nt	-2	nt	-5.9*	286*	268
Cc1ncsc1C(=O)Nc1nc2c(s1)CCCC2	0.76	-26	0.62	-1.5	i	-0.038	nt	nt
O=C(Nc1cccc(Cl)c1)N(CCN1CCOCC1)Cc1cccc(Cl)c1	1	23	0.014	0.77	i	-2.4*	255*	227
CC(C)c1[nH]nc2c1C(c1cccnc1)C(C#N)=C(N)O2 (centres undefined)	-0.4	22	1.6	-0.53	i	0.96	nt	nt
O=C(NCc1ccccc1)c1ccc2nc(-c3ccco3)c(-c3ccco3)nc2c1	nt	nt	-0.82	nt	nt	nt	nt	nt
COc1cc(C(=O)N2CCC(n3cnc4cc(F)ccc43)CC2)cc(OC)c1OC	-0.3	10	1.6	0.22	i	-0.91	nt	nt
COC(=O)N(C)CCCC1(C)C(=O)N(C)c2ccc(O)cc21 (centres undefined)	-0.094	20	-0.5	-0.032	i	-4.8*	667	260

High-throughput results as filed in PubChem BioAssay.
